Results published in the EternaBench riboswitch data.

Tested on: MS2 coat protein
Assay: apparent Kd, MS2 coat protein; higher = weaker binding; RNA-MaP array; FMN 200 µM where present
Method in brief: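 Green signal was scaled to red-channel RNA signal and control-cluster median Fmax, and the apparent Kd was taken as the median of filtered per-cluster binding-curve fits. The binding series used SNAP-549-labelled MS2 coat protein from 0.7 or 1.5 nM, doubling to 3 µM, on designs transcribed by stalled E. coli RNA polymerase on Illumina sequencing-chip clusters. Each series ran without and then with constant ligand in 100 mM Tris-HCl pH 7.5, 80 mM KCl, 4 mM MgCl2, BSA, DTT, yeast tRNA and Tween-20.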

[1] = designed as: OFF switch for flavin mononucleotide, no ligand
[2] = ligand present: flavin mononucleotide, designed as: OFF switch for flavin mononucleotide
[3] = designed as: ON switch for flavin mononucleotide, no ligand
[4] = ligand present: flavin mononucleotide, designed as: ON switch for flavin mononucleotide

Row | Sequence | apparent Kd [1] [nM] | apparent Kd [2] [nM] | apparent Kd [3] [nM] | apparent Kd [4] [nM]
1 | UACCUGAGGCCAAGCUUUAGGUAUACAUGAGGAUCACCCAUGUAGGAUAUGGUAGGCUUUGCUUACCAGAAGGACAUGUUAAUU | 19 | 64.9 | – | –
2 | GCUGACGAUGUAGGAUAUCAGUAUAAUAAAUACUGAGAAGGACAUGAGGAUCACCCAUGUAAAAUCCCGUCAGCGAGGAAACUC | 17.1 | 23.8 | – | –
3 | AAAUAAAUUAGUAUGAUAUCUUCACAUGAGGAUCACCCAUGUCAGGAUAUUUGUCCUAAAAGGACAGAGAAGGGACAUACUAUA | 6.08 | 8.31 | – | –
4 | ACUUCCCAGGAGAAGGGACAAGGCGGAGCCCGUACAUGAGGAUCACCCAUGUCAGGAUAUCCAUGCCGGAAGCUAACCCAGUUA | 6.42 | 10.1 | – | –
5 | AAAGCAACAUGAGGAUCACCCAUGUAGGAUAUCGCUAUUGUAAUCAUGAAACAUGAUUACAAUAGCGAGAAGGACAUAUGCUGG | 21.7 | 23.3 | – | –
6 | AACAAACAUGAGGAUCACCCAUGUAAGGAUAUACGAAACAAACAAACAAACAAACAAAGUAGAAGGUACAGGAA | 19.4 | 18.3 | – | –
7 | GGAUCGAGUGUGAGGAUAUGCUGGUCCUUGGAUCAGCAGAAGGCACAUGAGGAUCACCCAUGUCCAAGCGGUCC | 152 | 701 | – | –
8 | AAGAAACAUGAGGAUCACCCAUGUGAGGAUAUGAAAAAGAAAAGAAAAGAAAGAAGAAUCAGAAGGCACAAAGC | 26 | 32.7 | – | –
9 | AUUGUAGUUGUGAGGAUAUCGUUGAUUUUUUGAAACGAGAAGGCACAUGAGGAUCACCCAUGUUAGUUGUUGGU | 84 | 212 | – | –
10 | UGCCUGAGUCGAGGAUAUUAUGGAUCAAUUAAUACAUGAGGAUCACCCAUGUAAUUAAUUUAACAUGAGAAGGUGACUCAGGCU | – | – | 12.2 | 10.2
11 | UACAUGAGGAUCACCCAUGUUUUGUCGUGUAUGGUAUUUAUCUAGGAUAUCAAUUUGUUAAUUUAUGAGAAGGAGAAUAUUAAU | 35.3 | 38.3 | – | –
12 | UUCAACGAUGAAGGAUAUCUAUGUCCAACAUGAGGAUCACCCAUGUUGAGGAUUACCUAUGUGUAGGAGAAGGUCAAUUUGACU | – | – | 7.01 | 6.51
13 | CGCUAAGAUGGGUCUAAUGGAGCAUAGGAUAUGCUUGUACAUGAGGAUCACCCAUGUAAUAUUGUGCAGAAGGGUGCAUUUGCG | – | – | 127 | 61.7
14 | UGUGCGUUGAUCUUCGAUCGGAGUACAUGAGGAUCACCCAUGUAGGAUAUUCAAAGACGCAGAUAGAAGAAGGACAUCGGUUUA | 11.9 | 11.1 | – | –
15 | AUCAGCUCGUCAGGAUAUACGUCACUGUGUCAGCAGUGUGGUAAGAUCACAUGAGGAUCACCCAUGUAGAAGGGACGAGCUGAU | 12.9 | 235 | – | –
16 | GACUGACAUGAGGAUCACCCAUGUAUUCAAACAUGAGGAUAUAUAACACAUCAUCGACGGAUAGAAGGCAUAGAUA | – | – | 128 | 124
17 | CCAGCGUAUGUAAGGAUAUGCUGGUCCUUGGAUCAGCAGAAGGUACAUGAGGAUCACCCAUGUGUAAUCGUUGG | 20.6 | 56.1 | – | –
18 | GCGUGUUGAGGAUAUACGAACAUGUCGCCAGAUGUCAUGGUACAUGAGGAUCACCCAUGUAGAAGGUGGUACGC | 263 | 336 | – | –
19 | AUUAUUUUGUAGAAGGACGACUAUUAAUAUAUCGUAGGAUAUACUAUUUACAUGAGGAUCACCCAUGUUUAAAUGGAACAAUGU | 4.99 | 6.23 | – | –
20 | UUGUUGUAUGUAGGAUAUGCAUAUUAUUAUUGUGCAGAAGGACAUGAGGAUCACCCAUGUAUAUUAUUAUUAUAUGUUAUAUAU | 30.6 | 37.4 | – | –
21 | CAUACAGUAGUUAGGAUAUUGCAACGUACACGGAACGAGAAGGGACAUGAGGAUCACCCAUGUAGAUUGUAAAG | 21.8 | 21.1 | – | –
22 | UGUCGGAGCAGAGGAUAUUACAUGAGGAUCACCCAUGUAUGAACCAAUAGCUGGUAACAGCAAUGUAAGAAGGCUGCUCCGACA | 14.1 | 176 | – | –
23 | UCAUGAUGGAAGAAGGGAGUCGUGCAUGACAACUCAGGAUAUUUCACAUGAGGAUCACCCAUGUCGAAGUAACAGUGUUGAUCA | 23.9 | 45.8 | – | –
24 | CAGCCCUGAGGAUAUCUCAUCUCGCACAUGAGGAUCACCCAUGUUCUUCUCUGGGUUUCGAGAGAAGGCAGGCCUC | 586 | 434 | – | –
25 | CCUGCACAUGAGGAUCACCCAUGUCAGGAUAUCUCGCCGUCGGCUUGCCGACGGUAUUAGAGAAGGGACAAGGG | 23.4 | 29 | – | –
26 | GCGUCAGAAUUAAUUGUGACAGACAGAAGGCAAUAGUUCAUGUCAGACAUGAGGAUCACCCAUGUUGAGGAUAUGUAUUGACAC | 5.62 | 5.65 | – | –
27 | AAAAUCUAUAGAGGAUAUCCAUACGCUGCAUACGGAGAAGGCUAACAAUCAUGAGGACAUGAGGAUCACCCAUGUUGUGACCAU | – | – | 17.6 | 9.82
28 | GGAUCCAACACAGGAUAUGCUGGACUUUGUCCAGCAGAAGGGUGAAGAACAUGAGGAUCACCCAUGUGGAUCCAUAUAUUUAAC | – | – | 240 | 16.8

Row | Sequence | apparent Kd [1] [nM] | apparent Kd [2] [nM] | apparent Kd [3] [nM] | apparent Kd [4] [nM]
29 | AUACUCUUUGUGAGGAUAUCGUUUUCUUUACGGUUCGAGAAGGCACAUGAGGAUCACCCAUGUUUGACGUGAAU | 24.4 | 56.5 | – | –
30 | UUGAUUAUACAAGGAUAUCUAUUGUAAUUGAGACUUACAUGAGGAUCACCCAUGUUAAUAUUUUUAGAGAAGGUGUAUUUUCAG | – | – | 32.3 | 22.9
31 | AGAACUGAUAGAGGAUAUGUUUUACAUGAGGAUCACCCAUGUGUACAAGGAUCAAUAUAUUUGUUACAGAAGGCUAUUAGUGAG | 11.8 | 18.7 | – | –
32 | CAGGUAGACUGAGGAUAUACACUAAACAGCUAGUCUAUCUAGCUGCCUACAUGAGGAUCACCCAUGUAGAAGGCAGUCUGCCUG | 15.8 | 18.2 | – | –
33 | ACACGGUAUGUAGGAUAUGCAUAGCAUUGCUAUGCAGAAGGACAUGAGGAUCACCCAUGUAUGUAUUCCAUACUAAUCCCGUGU | 5.49 | 5.58 | – | –
34 | UGAGCGACCACAGGAUAUACUCGGGAAGACCAAGUAGAAGGGUGGAAGAGCGUGCAGUGACAUGAGGAUCACCCAUGUGGUUGU | – | – | 143 | 97.3
35 | GUAGUGUAUGUAGGAUAUGCGAAGCAAAGCUUCGCAGAAGGACAUGAGGAUCACCCAUGUAUUGCAGCCUGCAAUCAGGCUGCU | 42.2 | 184 | – | –
36 | GAAAAUACAUGAGGAUCACCCAUGUAGGAUAUCGCUAUUGUAAUCAUGUUACAUGAUUACAAUAGCGAGAAGGACGUGAGAAAG | 24.7 | 22.3 | – | –
37 | GCUGUGGCAUGAGGAUAUGCUCAGCUUUGCUGAGCAGAAGGCAUGUCAAUAGACAUGAGGAUCACCCAUGUAGUUAACACAGCA | – | – | 462 | 32.9
38 | GACGAACAUGAGGAUCACCCAUGUAAAGACGUACAAGGAUAUGUGUGGAAACCGUACUAUACAGAAGGUGUCUGUC | – | – | 53.5 | 25.5
39 | CAGAAGUCAGGAUAUCCUGCUCGUCACUUGCGUGAUGAGUAGGAGAAGGGACAUGAGGAUCACCCAUGUAAAGU | 68.9 | 95 | – | –
40 | AUUAUUGACAUAGGAUAUUGUUACAUGAGGAUCACCCAUGUUAUUUGGGAACUAGGAAUAUUUUACAAGAAGGAUGUUGUUACA | – | – | 101 | 81.3
41 | AUUAUAUAGUUAGGAUAUUGAUUAUUAUUUUAACAUGAGGAUCACCCAUGUAGCCUUAUGUAUAACAAGAAGGAACAUUUAUUA | 114 | 132 | – | –
42 | GUCAGCUCGUGAGGAUAUACAACACUGCUUCGGCAGGGUAUUAAGAUCACAUGAGGAUCACCCAUGUAGAAGGCACGAGCUGAU | 12.7 | 173 | – | –
43 | AAGUAGGUAGGAUAUACAUGGAUAUACAUUCAUGUGGACCUACAUGAGGAUCACCCAUGUAGAAGGACCUACAA | 34.8 | 64.2 | – | –
44 | GGAUCGAGAGUGAGGAUAUGCUGGUCCUUGGAUCAGCAGAAGGCACAUGAGGAUCACCCAUGUGGUUCCGAUCC | 28.8 | 244 | – | –
45 | CUUUGACAUGAGGAUCACCCAUGUGAGGAUAUGAUGCGAUCGUCGAAAGACGAUAGCAUCAGAAGGCACAUAUG | 85.7 | 238 | – | –
46 | AAGGAGUUAGGAUAUGCUGCUCGUCACUUGCGUGAUGAGUAGCAGAAGGGACAUGAGGAUCACCCAUGUAAAGA | 41.9 | 21.9 | – | –
47 | GAUCCUUCUGUUAGGAUAUGCUUCGGGCUUCCGCAGCAGAAGGAACAUGAGGAUCACCCAUGUCAAAUAAAAUC | 22.9 | 94.1 | – | –
48 | GCGUAAAAUGUAGGAUAUGACACAGGAAACUGGUCAGAAGGACAUGAGGAUCACCCAUGUAAAAUGUUCAAGAAUAACUCAUGC | – | 172 | – | –
49 | UUAAUUAAUUAAUUCGUCAAUUACAUGAGGAUCACCCAUGUAUAGGAUAUGCAGUGGAAUACACUGCAGAAGGAUACAUAGACG | 22.6 | 41.5 | – | –
50 | AGCAGACGAGGAUAUGAUAAAGAUCACAUGAGGAUCACCCAUGUACGCAGGAUACUGCGAUCAGAAGGCGUCUGCU | 13 | 13.8 | – | –
51 | GUGGUCUGACAUGAGGAUCACCCAUGUGGAAUAAAUACGGGUUAGGAUAUCUUGAGGAUCACCCAAGAGAAGGGAUGGAUGGUC | – | – | 100 | 106
52 | CCAGAGACAUAAGGAUAUCGAGUGGAUAACACUCGAGAAGGUAUGUGAAAACAUGAGGAUCACCCAUGUGAUCAAUACUCUGGA | – | – | 20.1 | 20.4
53 | GGAUGACAAAGUCAUCCAUUACGAACAUGAGGAUCACCCAUGUAGGAUAUGCUUCUCAAAGAGAAGCAGAAGGACAUGUGUCUU | 30.1 | 157 | – | –
54 | UUUUAACAUGAGGAUCACCCAUGUGAGGAUAUCGAAAUUUAUAUUUAUAUUAAUAUAACGAGAAGGCACAUUUU | 55.5 | 83.2 | – | –
55 | CUUUUGUGAGGAUAUCAGUAGUAAAUAAAUAAAAUUACUACUGAGAAGGCACAUGAGGAUCACCCAUGUUCCUC | 41.2 | 305 | – | –
